Experimental findings from article PMC4750707 (Antimicrobial Agents and Chemotherapy, 2016) are described below.

≈ marks a conversion by molar mass, not a printed value.

Assay [1] addresses S. pneumoniae PBP1a/b. The assay can be described thus: PBP competition assay with Bocillin FL. It is filed as binding, Streptococcus pneumoniae. Conditions: S. pneumoniae R6 membranes; Bocillin FL 100 μM. A digest of the protocol: (§1)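 S. pneumoniae R6 was grown on blood agar at 37°C under 5% CO2, then in BHI with agitation to A600 ~1.0. Cells in KPN buffer pH 7.5 were lysozyme-treated and French-pressed; membranes (30–40 μg protein) were used. Test compound 10 min at 30°C, then Bocillin FL 100 μM final for 20 min. SDS-PAGE fluorescence; IC50 from three assays of six concentrations.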

Assay [2] deals with H. influenzae PBP1a (Haemophilus influenzae, UniProt P31776). Put plainly: PBP competition assay with Bocillin FL. It is filed as binding. The method in brief: (§2)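 H. influenzae Rd grown in supplemented BHI at 35°C (A600 0.6–0.7). Cells in KPN buffer (20 mM K-phosphate, 140 mM NaCl, pH 7.5), lysozyme-treated 30 min, French-pressed; membranes at 150,000 × g. Used 100–120 μg membrane protein. Test compound 10 min at 30°C, then Bocillin FL 100 μM final for 20 min. Gel fluorescence band volumes; IC50 from three assays of six concentrations.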
Chain of H. influenzae PBP1a (P31776 whole entry): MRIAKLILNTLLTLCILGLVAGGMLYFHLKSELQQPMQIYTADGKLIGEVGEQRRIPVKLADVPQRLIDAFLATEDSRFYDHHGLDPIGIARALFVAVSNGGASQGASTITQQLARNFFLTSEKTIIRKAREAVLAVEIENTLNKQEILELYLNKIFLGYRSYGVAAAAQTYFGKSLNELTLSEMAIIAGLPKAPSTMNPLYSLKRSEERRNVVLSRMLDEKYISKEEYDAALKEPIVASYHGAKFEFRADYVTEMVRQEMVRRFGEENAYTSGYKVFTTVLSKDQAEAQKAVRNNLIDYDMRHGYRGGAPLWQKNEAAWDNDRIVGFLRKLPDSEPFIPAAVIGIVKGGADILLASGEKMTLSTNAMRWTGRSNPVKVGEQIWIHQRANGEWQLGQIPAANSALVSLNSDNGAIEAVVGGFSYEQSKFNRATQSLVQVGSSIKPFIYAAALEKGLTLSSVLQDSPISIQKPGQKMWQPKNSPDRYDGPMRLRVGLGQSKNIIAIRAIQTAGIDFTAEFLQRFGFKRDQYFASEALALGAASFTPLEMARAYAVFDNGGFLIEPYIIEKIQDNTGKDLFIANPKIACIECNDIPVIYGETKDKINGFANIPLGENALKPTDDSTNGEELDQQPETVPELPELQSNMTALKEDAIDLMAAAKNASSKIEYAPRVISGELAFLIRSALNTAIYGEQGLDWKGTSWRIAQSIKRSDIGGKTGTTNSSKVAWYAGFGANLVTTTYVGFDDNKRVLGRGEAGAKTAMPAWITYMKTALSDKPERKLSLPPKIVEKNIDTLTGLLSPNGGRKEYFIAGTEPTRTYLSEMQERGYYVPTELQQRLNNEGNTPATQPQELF

Assay [3] relates to S. pneumoniae. The assay can be described thus: Broth microdilution MIC. It is filed as cell-based. To be noted: Streptococcus pneumoniae. The method in brief:
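MICs by CLSI broth microdilution in cation-adjusted Mueller-Hinton broth plus 2.5% lysed horse blood. S. pneumoniae R6 grown on blood agar at 37°C under 5% CO2.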

In assay [4] the target is H. influenzae PBP4 (Haemophilus influenzae, UniProt P45161). Put plainly: PBP competition assay with Bocillin FL. In kind it is binding. The method in brief:
as §2

The target in assay [5] is H. influenzae PBP1b (Haemophilus influenzae, UniProt P45345). The assay can be described thus: PBP competition assay with Bocillin FL. In kind it is binding. The method in brief:
as §2

The target of assay [6] is H. influenzae PBP3a/b (Haemophilus influenzae, UniProt P45059). Put plainly: PBP competition assay with Bocillin FL. In kind it is binding. A digest of the protocol:
as §2

The target of assay [7] is S. pneumoniae PBP2a/b. Put plainly: PBP competition assay with Bocillin FL. To be noted: S. pneumoniae R6 membranes; Bocillin FL 100 μM. In kind it is binding, Streptococcus pneumoniae. The method in brief: as §1
Assay [8] has as its target H. influenzae PBP5 (Haemophilus influenzae, UniProt P44466). Put plainly: PBP competition assay with Bocillin FL. It is filed as binding. A digest of the protocol: as §2
In assay [9] the target is H. influenzae PBP2 (Haemophilus influenzae, UniProt P44469). Put plainly: PBP competition assay with Bocillin FL. In kind it is binding. The method in brief: as §2
Chain of H. influenzae PBP2 (P44469 whole entry): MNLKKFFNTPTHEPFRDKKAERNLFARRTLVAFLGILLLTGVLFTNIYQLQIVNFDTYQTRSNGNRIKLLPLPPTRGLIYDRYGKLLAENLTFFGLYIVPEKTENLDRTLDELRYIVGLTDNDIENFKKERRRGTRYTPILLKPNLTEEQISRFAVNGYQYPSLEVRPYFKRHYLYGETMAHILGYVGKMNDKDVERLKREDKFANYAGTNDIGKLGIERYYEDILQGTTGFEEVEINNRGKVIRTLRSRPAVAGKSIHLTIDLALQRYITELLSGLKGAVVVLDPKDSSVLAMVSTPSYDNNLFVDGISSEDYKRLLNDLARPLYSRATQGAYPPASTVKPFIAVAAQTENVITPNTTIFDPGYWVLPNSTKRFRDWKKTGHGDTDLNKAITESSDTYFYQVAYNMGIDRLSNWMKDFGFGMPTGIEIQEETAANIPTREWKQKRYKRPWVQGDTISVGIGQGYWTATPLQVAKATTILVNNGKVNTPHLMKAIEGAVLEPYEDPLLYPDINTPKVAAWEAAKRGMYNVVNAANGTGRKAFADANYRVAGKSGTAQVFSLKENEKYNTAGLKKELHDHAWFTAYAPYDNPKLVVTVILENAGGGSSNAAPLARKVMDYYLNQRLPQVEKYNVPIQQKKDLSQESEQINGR
Assay [10] concerns the target S. pneumoniae PBP2X (Streptococcus pneumoniae, UniProt P59676). The assay can be described thus: PBP competition assay with Bocillin FL. In kind it is binding. A digest of the protocol: as §1

Chain of S. pneumoniae PBP2X (P59676 whole entry): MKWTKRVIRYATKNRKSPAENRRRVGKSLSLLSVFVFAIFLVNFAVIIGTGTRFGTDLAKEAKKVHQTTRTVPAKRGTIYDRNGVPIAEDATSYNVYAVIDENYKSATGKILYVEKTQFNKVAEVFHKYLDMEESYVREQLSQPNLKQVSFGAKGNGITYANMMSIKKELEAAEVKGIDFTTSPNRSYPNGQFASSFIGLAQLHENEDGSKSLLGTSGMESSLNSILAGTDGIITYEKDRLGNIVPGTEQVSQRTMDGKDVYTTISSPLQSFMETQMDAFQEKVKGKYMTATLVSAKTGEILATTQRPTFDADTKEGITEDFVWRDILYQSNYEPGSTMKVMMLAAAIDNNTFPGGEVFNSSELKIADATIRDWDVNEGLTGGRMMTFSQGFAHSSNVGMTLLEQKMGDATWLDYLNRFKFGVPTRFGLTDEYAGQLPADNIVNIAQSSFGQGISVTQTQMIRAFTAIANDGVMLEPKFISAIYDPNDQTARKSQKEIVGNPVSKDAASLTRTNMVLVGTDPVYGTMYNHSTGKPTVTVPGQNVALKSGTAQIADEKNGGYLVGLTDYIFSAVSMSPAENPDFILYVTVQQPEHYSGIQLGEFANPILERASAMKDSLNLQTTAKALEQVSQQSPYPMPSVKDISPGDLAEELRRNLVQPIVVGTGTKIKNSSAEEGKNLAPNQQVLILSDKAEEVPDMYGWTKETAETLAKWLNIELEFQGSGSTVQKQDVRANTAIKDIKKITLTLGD
Chain of H. influenzae PBP4 (P45161 27-479): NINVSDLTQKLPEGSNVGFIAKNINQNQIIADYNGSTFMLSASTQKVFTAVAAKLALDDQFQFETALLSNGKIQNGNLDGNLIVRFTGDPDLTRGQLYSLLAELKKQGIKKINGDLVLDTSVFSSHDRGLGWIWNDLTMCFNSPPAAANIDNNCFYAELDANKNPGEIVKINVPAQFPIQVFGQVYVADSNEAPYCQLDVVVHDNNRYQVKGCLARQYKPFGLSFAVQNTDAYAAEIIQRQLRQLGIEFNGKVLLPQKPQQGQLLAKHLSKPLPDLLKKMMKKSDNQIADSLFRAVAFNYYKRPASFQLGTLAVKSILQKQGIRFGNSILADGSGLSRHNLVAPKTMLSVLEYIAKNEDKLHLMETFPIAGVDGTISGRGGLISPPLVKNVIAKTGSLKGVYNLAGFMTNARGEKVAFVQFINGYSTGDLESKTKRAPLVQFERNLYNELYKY
Chain of H. influenzae PBP5 (P44466 19-393): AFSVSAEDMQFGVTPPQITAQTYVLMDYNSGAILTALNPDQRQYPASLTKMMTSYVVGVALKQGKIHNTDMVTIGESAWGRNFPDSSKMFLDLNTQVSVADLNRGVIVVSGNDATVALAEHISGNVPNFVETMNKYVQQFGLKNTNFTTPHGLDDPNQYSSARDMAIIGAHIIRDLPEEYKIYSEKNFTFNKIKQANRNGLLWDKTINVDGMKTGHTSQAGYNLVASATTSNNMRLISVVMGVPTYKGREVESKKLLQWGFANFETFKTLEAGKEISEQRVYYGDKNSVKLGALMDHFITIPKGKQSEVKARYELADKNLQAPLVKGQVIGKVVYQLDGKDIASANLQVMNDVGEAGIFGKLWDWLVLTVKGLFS
Chain of H. influenzae PBP1b (P45345 whole entry): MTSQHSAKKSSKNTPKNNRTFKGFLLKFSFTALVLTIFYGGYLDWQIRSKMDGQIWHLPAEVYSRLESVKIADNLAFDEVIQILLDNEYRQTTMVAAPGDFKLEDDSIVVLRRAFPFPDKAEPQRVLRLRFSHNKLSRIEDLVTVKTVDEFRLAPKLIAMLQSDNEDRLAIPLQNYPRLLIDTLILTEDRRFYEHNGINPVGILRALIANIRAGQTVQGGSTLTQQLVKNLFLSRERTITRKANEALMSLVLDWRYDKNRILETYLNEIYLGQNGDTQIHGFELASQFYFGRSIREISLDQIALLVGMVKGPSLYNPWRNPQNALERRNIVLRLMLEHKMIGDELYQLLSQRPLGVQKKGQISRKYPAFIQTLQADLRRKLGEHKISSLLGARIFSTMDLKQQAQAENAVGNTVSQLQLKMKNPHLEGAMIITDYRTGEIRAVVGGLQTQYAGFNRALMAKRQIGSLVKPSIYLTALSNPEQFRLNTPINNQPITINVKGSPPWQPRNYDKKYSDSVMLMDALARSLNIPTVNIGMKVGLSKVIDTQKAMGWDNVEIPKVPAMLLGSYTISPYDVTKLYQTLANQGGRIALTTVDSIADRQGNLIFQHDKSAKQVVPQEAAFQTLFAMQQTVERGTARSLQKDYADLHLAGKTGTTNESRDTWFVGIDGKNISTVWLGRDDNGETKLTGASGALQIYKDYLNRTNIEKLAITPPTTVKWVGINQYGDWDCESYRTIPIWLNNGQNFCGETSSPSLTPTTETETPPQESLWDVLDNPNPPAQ
Chain of H. influenzae PBP3a/b (P45059 66-580 limits assumed): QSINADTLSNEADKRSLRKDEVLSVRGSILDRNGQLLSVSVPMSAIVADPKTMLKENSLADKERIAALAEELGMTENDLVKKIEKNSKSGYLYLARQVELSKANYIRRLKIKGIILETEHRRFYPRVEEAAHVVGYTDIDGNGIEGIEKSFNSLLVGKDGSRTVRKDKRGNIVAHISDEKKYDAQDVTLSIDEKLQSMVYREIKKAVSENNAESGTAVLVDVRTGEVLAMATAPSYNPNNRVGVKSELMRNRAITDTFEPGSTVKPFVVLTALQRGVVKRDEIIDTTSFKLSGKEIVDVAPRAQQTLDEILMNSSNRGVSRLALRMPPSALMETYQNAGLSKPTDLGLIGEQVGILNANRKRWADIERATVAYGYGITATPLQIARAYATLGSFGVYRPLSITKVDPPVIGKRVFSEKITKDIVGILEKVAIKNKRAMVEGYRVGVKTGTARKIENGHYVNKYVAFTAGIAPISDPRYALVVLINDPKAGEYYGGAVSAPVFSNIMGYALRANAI

Usually IC50 stands for the point on the concentration scale where inhibition reaches its midpoint. The low end stands for higher potency, the high end for lower potency. A word on the MIC: it is the lowest concentration found to suppress growth. A higher MIC goes with a less susceptible organism. For `NC(=O)[C@@H]1CC[C@@H]2CN1C(=O)N2OS(=O)(=O)O` [AVI, avibactam], the “Relative binding (IC50) for PBP 1a/b” value in assay [1] was greater than 64 µg/mL. Further, the IC50 is greater than 121 µM in assay [2]; greater than 121 µM in [4]; greater than 121 µM in [5]; greater than 121 µM in [6]; greater than 121 µM in assay [8]; 11.3 µM in [9]. In assay [10], this compound yielded an IC50 greater than 241 µM. This compound also yielded an MIC in [3] of 256 µg/mL (≈ 965 µM). Besides, the “Relative binding (IC50) for PBP 2a/b” value in assay [7] is greater than 64 µg/mL.
